Data published in ChEMBL document CHEMBL1821727, “Design, synthesis, and pharmacological evaluation of novel hybrid compounds to treat sickle cell disease symptoms” (J Med Chem, 2011).
Calls of active or inactive are those of the source. The calls are words filed in the database; no cut-off is given here.

Columns and labels:
Mus musculus [1] = assay: Antinociceptive activity in Swiss albino mouse assessed as reduction in acetic acid-induced abdominal constrictions at 100 umol/kg, po administered 1 hr before acetic acid challenge measured for 20 mins relative to control; type: functional
How it was run: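 Constrictions counted for 20 min starting 10 min after injection; % inhibition vs vehicle group; mean ± SEM, 10 animals per group, Student's t test.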

Salmonella typhimurium [2] = assay: Mutagenic activity in Salmonella Typhimurium TA102 preincubated for 20 to 30 mins; type: toxicity, organism-based; details: salmonella enterica subsp. enterica serovar typhimurium
Blood = assay: Genotoxicity in mouse peripheral blood by micronucleus test; type: toxicity, tissue-based
Mus musculus [3] = assay: Antiinflammatory activity in Swiss albino mouse assessed as inhibition of capsaicin-induced ear edema at 300 umol/kg, po administered 1 hr before capsaicin challenge measured after 30 mins relative to control; type: functional
How it was run: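 Female Swiss mice, 8 weeks old, groups of six; oral dosing at 300 μmol/kg as suspension in arabic gum, vehicle controls 10 mL/kg po; left ear given acetone. Killed 30 min after capsaicin; 7 mm ear punches weighed, edema = treated right minus untreated left ear weight; % inhibition vs vehicle control; mean ± SEM, n = 8, ANOVA/Dunnett.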

Salmonella typhimurium [4] = assay: Mutagenic activity in Salmonella Typhimurium TA100 preincubated for 20 to 30 mins; type: toxicity, organism-based; details: salmonella enterica subsp. enterica serovar typhimurium
Mus musculus [5] = assay: Antiinflammatory activity in Swiss albino mouse peritonitis model assessed as reduction in thioglycollate-induced of leukocyte migration at 300 umol/kg, po administered 1 hr before thioglycollate challenge measured after 4 hrs; type: functional, organism-based
How it was run: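 Mice dosed at 300 μmol/kg po in arabic gum, then 1 h later given 1 mL 3% thioglycollate ip. Killed at 4 h, peritoneum washed with 1.5 mL cold PBS; exudate cells recovered and total cells counted in Neubauer chamber; exudate >98% neutrophils. Mean ± SEM, at least six animals, ANOVA/Dunnett vs vehicle.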

[6] = Antiinflammatory activity in knockout-transgenic sickle cell mouse monocytes assessed as inhibition of LPS-induced TNFalpha production at 100 uM administered 30 mins before LPS challenge […]; type: functional, Monocyte
[7] = Antiinflammatory activity in knockout-transgenic sickle cell mouse monocytes assessed as inhibition of LPS-induced TNFalpha production at 300 uM administered 30 mins before LPS challenge […]; type: functional, Monocyte
[8] = Antiinflammatory activity in knockout-transgenic sickle cell mouse monocytes assessed as inhibition of LPS-induced TNFalpha production at 1 uM administered 30 mins before LPS challenge […]; type: functional, Monocyte
[9] = Antiinflammatory activity in knockout-transgenic sickle cell mouse monocytes assessed as TNFalpha level at 300 uM administered 30 mins before LPS challenge measured after […] by ELISA; type: functional, Monocyte
How it was run: (§1)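 Blood drawn by intracardiac puncture from anesthetized adult knockout-transgenic sickle cell mice; mononuclear cells isolated on Ficoll, adhered 2 h in DMEM + 10% calf serum (5% CO2, 37 °C), monocyte purity >90% by May-Giemsa. Compounds (100 or 300 μM; dexamethasone 1 μM) added 30 min before LPS 1 μg/mL; supernatant TNFα by ELISA after 20 h. Mean ± SEM, N ≥ 4 experiments.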

[10] = Antiinflammatory activity in knockout-transgenic sickle cell mouse monocytes assessed as TNFalpha level at 100 uM administered 30 mins before LPS challenge measured after […] by ELISA; type: functional, Monocyte; how it was run: as §1

Compound | Activity (Salmonella typhimurium [2]) | Activity (Blood) | inhibition in vivo at 300 µmol/kg (Mus musculus [3]) [%] | Activity (Salmonella typhimurium [4]) | Activity (Mus musculus [5]) | also measured
Cc1c(N(C)CS(=O)(=O)O)c(=O)n(-c2ccccc2)n1C | – | – | – | – | – | Activity (Mus musculus [1]; Abdomen): inactive
O=C1c2ccccc2C(=O)N1c1ccc(CCO[N+](=O)[O-])cc1 | Non-toxic | Non-toxic | 43 | Non-toxic | Active | –
O=C1c2ccccc2C(=O)N1c1ccc(CO[N+](=O)[O-])cc1 | Non-toxic | Non-toxic | 43 | Non-toxic | Active | inhibition (INH) [6]: 67%; Activity (Mus musculus [1]): 66%; inhibition (INH) [7]: 84%
C[C@@H]1C[C@H]2[C@@H]3CCC4=CC(=O)C=C[C@]4(C)[C@@]3(F)[C@@H](O)C[C@]2(C)[C@@]1(O)C(=O)CO [DEXAMETHASONE] | – | – | – | – | – | inhibition (INH) [8]: 83%
NC(=O)NO [HYDROXYUREA] | – | – | – | – | – | Activity [9]: 579.8 pg/mL; Activity [10]: 463.3 pg/mL
O=C1CCC(N2C(=O)c3ccccc3C2=O)C(=O)N1CO[N+](=O)[O-] (stereo unspecified) | Non-toxic | Non-toxic | 43 | Non-toxic | Active | –
O=C1c2ccccc2C(=O)N1CCO[N+](=O)[O-] | Non-toxic | Non-toxic | 43 | Non-toxic | Active | Activity (Mus musculus [1]): 25%
O=C1c2ccccc2C(=O)N1c1cccc(CO[N+](=O)[O-])c1 | Non-toxic | Non-toxic | 65 | Non-toxic | Active | inhibition (INH) [6]: 45%; inhibition (INH) [7]: 91%
O=C1c2ccccc2C(=O)N1CO[N+](=O)[O-] | Non-toxic | Non-toxic | 43 | Non-toxic | Active | –
COc1ccc2c(c1)c(CC(=O)O)c(C)n2C(=O)c1ccc(Cl)cc1 | – | – | – | – | – | inhibition (Mus musculus [3]): Active
